For one data set, the target named is Estrogen receptor (Homo sapiens, UniProt P03372). Nature of the data set: Binding affinity to ERalpha.
Data set [1] concerns the target T1, Sex hormone-binding globulin (Homo sapiens, UniProt P04278).
T1 sequence (P04278 whole entry): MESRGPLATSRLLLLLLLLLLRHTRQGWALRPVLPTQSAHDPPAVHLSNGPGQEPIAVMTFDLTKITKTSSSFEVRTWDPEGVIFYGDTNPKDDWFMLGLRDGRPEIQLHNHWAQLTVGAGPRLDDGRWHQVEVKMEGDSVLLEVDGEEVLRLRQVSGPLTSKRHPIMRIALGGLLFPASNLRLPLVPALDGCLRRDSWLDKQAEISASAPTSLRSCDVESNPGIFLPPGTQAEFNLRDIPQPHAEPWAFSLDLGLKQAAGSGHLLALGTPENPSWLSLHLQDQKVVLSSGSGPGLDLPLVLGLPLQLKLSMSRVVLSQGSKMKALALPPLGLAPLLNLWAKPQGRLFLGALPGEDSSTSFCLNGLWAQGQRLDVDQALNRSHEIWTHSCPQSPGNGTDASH
Nature of the data set: Binding affinity to SHBG.

Data set [2] is described as follows: (§1) Cmax in Sprague-Dawley rat at 10 mg/kg, po. The data set is classed as ADME, organism-based. Set-up: dose 10 mg/kg, route oral. The conditions noted are these: in vivo.
Another data set concerns the target Cytochrome P450 3A4 (Homo sapiens, UniProt P08684). As to the kind of experiment: Inhibition of CYP3A4. The data set is classed as ADME.
The next data set concerns the target Cytochrome P450 2C19 (Homo sapiens, UniProt P33261). Nature of the data set: Inhibition of CYP2C19. The data set is classed as ADME.
A further data set concerns the target T2, Androgen receptor (Homo sapiens, UniProt P10275).
T2 sequence (P10275 whole entry): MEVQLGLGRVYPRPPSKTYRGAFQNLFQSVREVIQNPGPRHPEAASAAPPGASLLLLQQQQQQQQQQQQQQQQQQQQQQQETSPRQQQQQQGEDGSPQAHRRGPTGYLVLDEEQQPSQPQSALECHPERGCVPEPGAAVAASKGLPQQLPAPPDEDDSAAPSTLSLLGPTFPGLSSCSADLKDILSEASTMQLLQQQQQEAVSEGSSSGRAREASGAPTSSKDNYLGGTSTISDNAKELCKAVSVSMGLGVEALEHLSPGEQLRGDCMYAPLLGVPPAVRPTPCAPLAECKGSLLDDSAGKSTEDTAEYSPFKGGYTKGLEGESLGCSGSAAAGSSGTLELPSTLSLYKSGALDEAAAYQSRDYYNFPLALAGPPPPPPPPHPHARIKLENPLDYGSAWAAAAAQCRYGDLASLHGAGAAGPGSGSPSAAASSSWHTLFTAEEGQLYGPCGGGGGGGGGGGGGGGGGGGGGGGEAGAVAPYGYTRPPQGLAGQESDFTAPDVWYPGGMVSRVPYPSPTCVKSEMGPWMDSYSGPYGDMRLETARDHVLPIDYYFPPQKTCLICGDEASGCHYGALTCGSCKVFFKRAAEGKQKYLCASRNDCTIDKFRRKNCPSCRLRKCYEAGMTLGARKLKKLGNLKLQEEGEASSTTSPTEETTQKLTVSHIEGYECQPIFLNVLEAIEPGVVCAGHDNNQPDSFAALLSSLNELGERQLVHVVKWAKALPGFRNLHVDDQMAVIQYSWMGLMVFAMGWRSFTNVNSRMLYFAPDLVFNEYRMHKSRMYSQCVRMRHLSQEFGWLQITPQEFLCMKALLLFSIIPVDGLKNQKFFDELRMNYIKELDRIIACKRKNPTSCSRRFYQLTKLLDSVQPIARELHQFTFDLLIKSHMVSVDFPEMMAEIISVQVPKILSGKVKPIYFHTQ
Nature of the data set: Displacement of [3H]DHT from androgen receptor expressed in MDA-MB-453 cells. The data set is classed as cell-based.

Data set [3] is described as follows: Bioavailability in Sprague-Dawley rat at 10 mg/kg, po. The data set is classed as ADME, organism-based. The conditions noted are these: in vivo. A digest of the protocol:
(§2)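 Rat pharmacokinetics used 5 mg/kg i.v. and 10 mg/kg p.o. dosing. Oral bioavailability (F%), half-life, oral Tmax and total body clearance were derived from plasma concentrations.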

Another data set deals with Rattus norvegicus. As to the kind of experiment: Stimulation of levator ani muscle weight in Sprague-Dawley rat at 1 mg/kg, po after 14 days. The data set is classed as functional. The method, boiled down:
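Mature male rats were castrated two weeks before treatment. Compound was given […] once daily for two weeks, then levator ani muscle and ventral prostate were weighed. Weights are expressed as percent of a sham-operated, vehicle-treated intact control group, ±SEM.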

Data set [4] in a line: as §1. It is filed as ADME, organism-based. Also on record: dose 10 mg/kg, route oral. The conditions noted are these: in vivo. This is another data set of the same source.
The next data set has as its target T3, Cytochrome P450 1A2 (Homo sapiens, UniProt P05177).
T3 sequence (P05177 whole entry): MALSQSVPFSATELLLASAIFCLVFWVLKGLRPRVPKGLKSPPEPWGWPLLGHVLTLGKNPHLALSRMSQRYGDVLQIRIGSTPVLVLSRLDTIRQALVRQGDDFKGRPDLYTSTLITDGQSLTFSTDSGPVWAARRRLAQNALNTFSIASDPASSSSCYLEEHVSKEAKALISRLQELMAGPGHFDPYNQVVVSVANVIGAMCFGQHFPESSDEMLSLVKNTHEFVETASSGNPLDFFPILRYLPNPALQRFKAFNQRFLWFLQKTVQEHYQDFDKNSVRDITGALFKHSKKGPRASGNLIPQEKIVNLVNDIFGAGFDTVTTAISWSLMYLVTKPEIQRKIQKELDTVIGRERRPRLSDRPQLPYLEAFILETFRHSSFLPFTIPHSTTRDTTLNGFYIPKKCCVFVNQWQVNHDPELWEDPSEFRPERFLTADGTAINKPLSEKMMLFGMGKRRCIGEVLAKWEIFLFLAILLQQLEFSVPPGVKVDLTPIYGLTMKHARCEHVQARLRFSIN
As to the kind of experiment: Inhibition of CYP1A2. It is filed as ADME.

Data set [5] is described as follows: Half life in Sprague-Dawley rat at 10 mg/kg, po and 5 mg/kg, iv. The conditions noted are these: in vivo. It is filed as ADME, organism-based. The method, boiled down: as §2

Sequence of Cytochrome P450 2C19 (P33261 whole entry): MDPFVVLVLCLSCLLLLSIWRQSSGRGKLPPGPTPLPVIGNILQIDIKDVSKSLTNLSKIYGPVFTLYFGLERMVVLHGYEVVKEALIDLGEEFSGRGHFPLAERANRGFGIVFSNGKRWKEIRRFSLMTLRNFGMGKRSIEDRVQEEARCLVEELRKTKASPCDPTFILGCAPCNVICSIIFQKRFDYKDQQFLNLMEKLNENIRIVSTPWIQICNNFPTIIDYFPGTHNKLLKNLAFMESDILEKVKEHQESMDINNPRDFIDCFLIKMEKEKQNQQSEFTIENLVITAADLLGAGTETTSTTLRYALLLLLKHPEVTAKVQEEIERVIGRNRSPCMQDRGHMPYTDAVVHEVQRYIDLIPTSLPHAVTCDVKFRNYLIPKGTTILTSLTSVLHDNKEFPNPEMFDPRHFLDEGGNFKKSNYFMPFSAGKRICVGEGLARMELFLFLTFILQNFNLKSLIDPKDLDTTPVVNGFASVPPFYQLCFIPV
Sequence of Estrogen receptor (P03372 whole entry, looked up): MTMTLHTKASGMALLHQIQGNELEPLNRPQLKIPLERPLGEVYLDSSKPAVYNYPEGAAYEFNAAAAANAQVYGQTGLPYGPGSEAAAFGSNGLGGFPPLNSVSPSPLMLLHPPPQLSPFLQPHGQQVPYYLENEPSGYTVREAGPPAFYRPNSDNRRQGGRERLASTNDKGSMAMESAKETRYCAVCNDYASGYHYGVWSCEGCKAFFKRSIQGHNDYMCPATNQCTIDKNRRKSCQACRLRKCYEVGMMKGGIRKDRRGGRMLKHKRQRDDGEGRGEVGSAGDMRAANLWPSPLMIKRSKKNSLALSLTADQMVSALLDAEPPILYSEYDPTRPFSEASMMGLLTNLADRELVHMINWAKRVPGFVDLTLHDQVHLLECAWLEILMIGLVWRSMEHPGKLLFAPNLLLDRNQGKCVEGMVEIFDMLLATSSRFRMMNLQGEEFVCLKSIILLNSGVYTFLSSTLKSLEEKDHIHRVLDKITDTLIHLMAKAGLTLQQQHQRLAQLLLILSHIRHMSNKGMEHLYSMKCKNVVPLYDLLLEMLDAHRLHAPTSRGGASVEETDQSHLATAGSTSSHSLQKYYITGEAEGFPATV
Sequence of Cytochrome P450 3A4 (P08684 whole entry): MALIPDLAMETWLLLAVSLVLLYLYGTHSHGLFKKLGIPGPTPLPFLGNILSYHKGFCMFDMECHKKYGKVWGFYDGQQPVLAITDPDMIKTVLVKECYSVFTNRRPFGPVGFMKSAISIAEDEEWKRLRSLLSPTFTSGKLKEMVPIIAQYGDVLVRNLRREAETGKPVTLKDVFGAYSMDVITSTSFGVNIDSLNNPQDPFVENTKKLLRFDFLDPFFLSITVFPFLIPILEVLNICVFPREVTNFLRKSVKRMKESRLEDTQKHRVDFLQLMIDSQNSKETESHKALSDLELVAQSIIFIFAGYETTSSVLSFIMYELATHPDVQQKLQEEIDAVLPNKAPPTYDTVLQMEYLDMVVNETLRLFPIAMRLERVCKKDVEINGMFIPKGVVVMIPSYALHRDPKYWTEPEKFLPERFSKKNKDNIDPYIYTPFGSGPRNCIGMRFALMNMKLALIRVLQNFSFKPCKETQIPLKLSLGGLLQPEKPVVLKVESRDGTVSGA

As for `CC[C@H]1[C@@H]2[C@@H](O)CCN2C(=O)N1c1ccc(C#N)c(Cl)c1C`, the results for the Ki (on Estrogen receptor; in [1]; on Androgen receptor) were above 10 µM, above 100 µM and 0.0009 µM, respectively. For the same compound, the Cmax (commonly the highest concentration seen after dosing) in data set [2] stood at 2100 nM; in [4], 3100 nM. Further, the results for the IC50 on Cytochrome P450 3A4, against Cytochrome P450 2C19 and on Cytochrome P450 1A2 were above 40 µM, 7.6 µM and above 40 µM, respectively. The bioavailability – broadly, the share of a dose that reaches the circulation, judged against a reference dose that is usually intravenous – in data set [3] was determined as 65%. The compound also came in with an Activity in the data set with Rattus norvegicus of 101%. Further, the half-life (commonly the time needed for the level to fall by half in the phase considered) in data set [5] is 5.5 h.

The record behind these values is ChEMBL document CHEMBL1145402, “Discovery of potent and muscle selective androgen receptor modulators through scaffold modifications” (J Med Chem, 2007).
